pIC50: −log10 of the molar value.
How the values were obtained:
[1] = biological target: Myotonin-protein kinase (Homo sapiens) (UniProt Q09013); test: Inhibition of full length recombinant human DMPK expressed in baculovirus expression system at 1 uM by FRET assay relative to control
[2] = biological target: Calcium/calmodulin-dependent protein kinase kinase 1 (Homo sapiens) (UniProt Q8N5S9); test: Inhibition of recombinant full length His-tagged human CAMKK1 expressed in baculovirus expression system at 1 uM by FRET assay relative to control
[3] = biological target: Activin receptor type-2B (Homo sapiens) (UniProt Q13705); test: Inhibition of recombinant GST-tagged human ACVR2B catalytic domain (185 to 488 residues) expressed in baculovirus expression system at 1 uM by FRET assay relative to control
[4] = biological target: Leukocyte tyrosine kinase receptor (Homo sapiens) (UniProt P29376); test: Inhibition of recombinant GST-tagged human LTK cytoplasmic domain (440 to 864 residues) expressed in baculovirus expression system at 1 uM by FRET assay relative to control
Outline: (§1)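 Part of a 220-kinase panel run at a single concentration of 1 μM. Z′-LYTE format: phosphorylation of a labelled peptide read by FRET. Values reported as percent inhibition.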

[5] = biological target: T1, Mitogen-activated protein kinase 9 (Homo sapiens, UniProt P45984); test: Inhibition of recombinant full length His-tagged human JNK2 ([…]) expressed in baculovirus expression system at 1 uM by FRET assay relative to control
Target sequence in this assay (P45984 whole entry, looked up, the tested form may be a part): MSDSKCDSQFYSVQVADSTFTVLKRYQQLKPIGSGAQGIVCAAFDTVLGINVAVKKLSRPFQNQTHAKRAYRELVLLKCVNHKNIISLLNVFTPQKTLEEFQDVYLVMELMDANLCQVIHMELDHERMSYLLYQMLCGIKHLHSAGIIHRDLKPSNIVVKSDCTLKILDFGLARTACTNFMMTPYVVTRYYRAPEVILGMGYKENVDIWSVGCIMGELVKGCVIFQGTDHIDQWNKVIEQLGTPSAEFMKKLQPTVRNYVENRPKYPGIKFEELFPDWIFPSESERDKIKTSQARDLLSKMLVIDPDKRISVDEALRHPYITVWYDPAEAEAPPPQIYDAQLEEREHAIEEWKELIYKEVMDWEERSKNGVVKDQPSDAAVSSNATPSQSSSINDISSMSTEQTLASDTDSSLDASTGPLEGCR

[6] = biological target: Insulin receptor (Homo sapiens) (UniProt P06213); test: Inhibition of recombinant His-tagged human InsR (1011 to 1382 residues) expressed in baculovirus expression system at 1 uM by FRET relative to control
Outline: (§2)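 Single-point screen at 1 μM compound in a 220-kinase panel run by Life Technologies (SelectScreen). Z′-LYTE format: phosphorylation of a labeled peptide substrate read by FRET. Values are reported as percent inhibition.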

[7] = biological target: Glycogen synthase kinase-3 beta (Homo sapiens) (UniProt P49841); test: Inhibition of recombinant full length His-tagged human GSK3beta expressed in baculovirus expression system at 1 uM by FRET relative to control
[8] = biological target: Receptor-type tyrosine-protein kinase FLT3 (Homo sapiens) (UniProt P36888); test: Inhibition of recombinant His-tagged human FLT3 cytoplasmic domain expressed in baculovirus expression system at 1 uM by FRET assay relative to control; outline: as §2
[9] = biological target: Vascular endothelial growth factor receptor 1 (Homo sapiens) (UniProt P17948); test: Inhibition of recombinant GST-tagged human FLT1 cytoplasmic domain expressed in baculovirus expression system at 1 uM by FRET assay relative to control; outline: as §2
Sequence of Vascular endothelial growth factor receptor 1 (Homo sapiens) (P17948 whole entry, the tested form may be a part): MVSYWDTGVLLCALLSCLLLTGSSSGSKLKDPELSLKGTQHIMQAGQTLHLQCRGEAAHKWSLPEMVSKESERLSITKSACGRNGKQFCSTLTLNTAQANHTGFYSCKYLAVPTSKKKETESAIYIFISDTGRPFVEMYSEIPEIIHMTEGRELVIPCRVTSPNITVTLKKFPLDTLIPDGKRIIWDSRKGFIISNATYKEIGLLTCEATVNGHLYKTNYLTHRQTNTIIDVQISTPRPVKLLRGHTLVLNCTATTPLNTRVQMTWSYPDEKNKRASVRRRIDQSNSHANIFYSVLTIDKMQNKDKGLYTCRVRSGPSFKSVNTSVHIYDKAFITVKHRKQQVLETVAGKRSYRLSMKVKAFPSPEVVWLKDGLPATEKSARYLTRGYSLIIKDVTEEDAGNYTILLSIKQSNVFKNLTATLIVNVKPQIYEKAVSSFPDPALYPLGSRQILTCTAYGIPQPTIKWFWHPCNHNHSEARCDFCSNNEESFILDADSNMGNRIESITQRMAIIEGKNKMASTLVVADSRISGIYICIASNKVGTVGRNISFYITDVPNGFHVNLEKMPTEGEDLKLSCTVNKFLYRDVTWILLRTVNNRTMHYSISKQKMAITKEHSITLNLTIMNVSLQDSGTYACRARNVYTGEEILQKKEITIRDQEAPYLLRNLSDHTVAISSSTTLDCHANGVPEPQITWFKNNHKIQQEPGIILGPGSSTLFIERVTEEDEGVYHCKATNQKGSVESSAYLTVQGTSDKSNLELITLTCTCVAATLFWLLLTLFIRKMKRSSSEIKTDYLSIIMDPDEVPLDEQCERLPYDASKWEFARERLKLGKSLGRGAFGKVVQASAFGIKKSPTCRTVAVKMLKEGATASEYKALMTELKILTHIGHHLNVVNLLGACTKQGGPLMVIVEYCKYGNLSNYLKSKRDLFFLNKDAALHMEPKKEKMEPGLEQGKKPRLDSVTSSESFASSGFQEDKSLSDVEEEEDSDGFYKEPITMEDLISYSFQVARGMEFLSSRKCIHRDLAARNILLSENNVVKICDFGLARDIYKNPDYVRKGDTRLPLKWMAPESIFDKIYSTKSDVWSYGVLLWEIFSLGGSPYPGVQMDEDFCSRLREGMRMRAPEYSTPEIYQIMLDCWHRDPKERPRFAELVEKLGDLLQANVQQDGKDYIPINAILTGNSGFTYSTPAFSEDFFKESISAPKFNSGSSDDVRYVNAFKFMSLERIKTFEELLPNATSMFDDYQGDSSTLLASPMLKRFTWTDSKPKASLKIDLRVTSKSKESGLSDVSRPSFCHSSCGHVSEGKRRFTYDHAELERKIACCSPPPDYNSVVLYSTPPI

[10] = biological target: Mitogen-activated protein kinase 1 (Homo sapiens) (UniProt P28482); test: Inhibition of recombinant GST-tagged human ERK2 expressed in Escherichia coli at 1 uM by FRET assay relative to control; outline: as §2
Sequence of Mitogen-activated protein kinase 1 (Homo sapiens) (P28482 whole entry, the tested form may be a part): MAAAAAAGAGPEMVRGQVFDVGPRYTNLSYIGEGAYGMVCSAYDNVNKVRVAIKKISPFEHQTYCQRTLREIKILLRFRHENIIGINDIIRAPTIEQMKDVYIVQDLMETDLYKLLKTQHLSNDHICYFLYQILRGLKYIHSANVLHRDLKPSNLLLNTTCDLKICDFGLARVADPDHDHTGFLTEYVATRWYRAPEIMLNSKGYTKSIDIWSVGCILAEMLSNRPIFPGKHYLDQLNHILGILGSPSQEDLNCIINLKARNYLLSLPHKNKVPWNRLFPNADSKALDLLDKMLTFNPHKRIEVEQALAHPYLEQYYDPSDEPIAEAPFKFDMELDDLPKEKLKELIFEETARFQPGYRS

[11] = biological target: Ephrin type-B receptor 3 (Homo sapiens) (UniProt P54753); test: Inhibition of recombinant GST-tagged human EphB3 cytoplasmic domain expressed in baculovirus expression system at 1 uM by FRET assay relative to control; outline: as §2
[12] = biological target: Ephrin type-A receptor 3 (Homo sapiens) (UniProt P29320); test: Inhibition of recombinant His-tagged human EphA3 cytoplasmic domain expressed in baculovirus expression system at 1 uM by FRET assay relative to control; outline: as §2
[13] = biological target: Platelet-derived growth factor receptor alpha (Homo sapiens) (UniProt P16234); test: Inhibition of recombinant GST-tagged human PDGFRalpha cytoplasmic domain expressed in baculovirus expression system at 1 uM by FRET assay relative to control; outline: as §2
[14] = biological target: Ribosomal protein S6 kinase alpha-5 (Homo sapiens) (UniProt O75582); test: Inhibition of recombinant full length GST-tagged human MSK1 expressed in baculovirus at 1 uM by FRET assay relative to control
Outline: (§3)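 Single-concentration screen at 1 μM in Life Technologies SelectScreen, across a 220-kinase panel. Z′-LYTE format measures phosphorylation of a labeled peptide by FRET. Results are reported as percent inhibition.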

[15] = biological target: Misshapen-like kinase 1 (Homo sapiens) (UniProt Q8N4C8); test: Inhibition of recombinant human GST-tagged MINK1 expressed in baculovirus at 1 uM by FRET assay relative to control
[16] = biological target: Mitogen-activated protein kinase kinase kinase 2 (Homo sapiens) (UniProt Q9Y2U5); test: Inhibition of recombinant full length GST-tagged human MEKK2 expressed in baculovirus expression system at 1 uM by FRET assay relative to control; outline: as §1
[17] = biological target: Wee1-like protein kinase (Homo sapiens) (UniProt P30291); test: Inhibition of recombinant N-terminal full length GST-tagged human WEE1 expressed in baculovirus expression system at 1 uM by FRET assay relative to control; outline: as §3
[18] = biological target: Proto-oncogene tyrosine-protein kinase ROS (Homo sapiens) (UniProt P08922); test: Inhibition of recombinant GST-tagged human Ros cytoplasmic domain expressed in baculovirus expression system at 1 uM by FRET assay relative to control; outline: as §2
Sequence of Proto-oncogene tyrosine-protein kinase ROS (Homo sapiens) (P08922 whole entry, the tested form may be a part): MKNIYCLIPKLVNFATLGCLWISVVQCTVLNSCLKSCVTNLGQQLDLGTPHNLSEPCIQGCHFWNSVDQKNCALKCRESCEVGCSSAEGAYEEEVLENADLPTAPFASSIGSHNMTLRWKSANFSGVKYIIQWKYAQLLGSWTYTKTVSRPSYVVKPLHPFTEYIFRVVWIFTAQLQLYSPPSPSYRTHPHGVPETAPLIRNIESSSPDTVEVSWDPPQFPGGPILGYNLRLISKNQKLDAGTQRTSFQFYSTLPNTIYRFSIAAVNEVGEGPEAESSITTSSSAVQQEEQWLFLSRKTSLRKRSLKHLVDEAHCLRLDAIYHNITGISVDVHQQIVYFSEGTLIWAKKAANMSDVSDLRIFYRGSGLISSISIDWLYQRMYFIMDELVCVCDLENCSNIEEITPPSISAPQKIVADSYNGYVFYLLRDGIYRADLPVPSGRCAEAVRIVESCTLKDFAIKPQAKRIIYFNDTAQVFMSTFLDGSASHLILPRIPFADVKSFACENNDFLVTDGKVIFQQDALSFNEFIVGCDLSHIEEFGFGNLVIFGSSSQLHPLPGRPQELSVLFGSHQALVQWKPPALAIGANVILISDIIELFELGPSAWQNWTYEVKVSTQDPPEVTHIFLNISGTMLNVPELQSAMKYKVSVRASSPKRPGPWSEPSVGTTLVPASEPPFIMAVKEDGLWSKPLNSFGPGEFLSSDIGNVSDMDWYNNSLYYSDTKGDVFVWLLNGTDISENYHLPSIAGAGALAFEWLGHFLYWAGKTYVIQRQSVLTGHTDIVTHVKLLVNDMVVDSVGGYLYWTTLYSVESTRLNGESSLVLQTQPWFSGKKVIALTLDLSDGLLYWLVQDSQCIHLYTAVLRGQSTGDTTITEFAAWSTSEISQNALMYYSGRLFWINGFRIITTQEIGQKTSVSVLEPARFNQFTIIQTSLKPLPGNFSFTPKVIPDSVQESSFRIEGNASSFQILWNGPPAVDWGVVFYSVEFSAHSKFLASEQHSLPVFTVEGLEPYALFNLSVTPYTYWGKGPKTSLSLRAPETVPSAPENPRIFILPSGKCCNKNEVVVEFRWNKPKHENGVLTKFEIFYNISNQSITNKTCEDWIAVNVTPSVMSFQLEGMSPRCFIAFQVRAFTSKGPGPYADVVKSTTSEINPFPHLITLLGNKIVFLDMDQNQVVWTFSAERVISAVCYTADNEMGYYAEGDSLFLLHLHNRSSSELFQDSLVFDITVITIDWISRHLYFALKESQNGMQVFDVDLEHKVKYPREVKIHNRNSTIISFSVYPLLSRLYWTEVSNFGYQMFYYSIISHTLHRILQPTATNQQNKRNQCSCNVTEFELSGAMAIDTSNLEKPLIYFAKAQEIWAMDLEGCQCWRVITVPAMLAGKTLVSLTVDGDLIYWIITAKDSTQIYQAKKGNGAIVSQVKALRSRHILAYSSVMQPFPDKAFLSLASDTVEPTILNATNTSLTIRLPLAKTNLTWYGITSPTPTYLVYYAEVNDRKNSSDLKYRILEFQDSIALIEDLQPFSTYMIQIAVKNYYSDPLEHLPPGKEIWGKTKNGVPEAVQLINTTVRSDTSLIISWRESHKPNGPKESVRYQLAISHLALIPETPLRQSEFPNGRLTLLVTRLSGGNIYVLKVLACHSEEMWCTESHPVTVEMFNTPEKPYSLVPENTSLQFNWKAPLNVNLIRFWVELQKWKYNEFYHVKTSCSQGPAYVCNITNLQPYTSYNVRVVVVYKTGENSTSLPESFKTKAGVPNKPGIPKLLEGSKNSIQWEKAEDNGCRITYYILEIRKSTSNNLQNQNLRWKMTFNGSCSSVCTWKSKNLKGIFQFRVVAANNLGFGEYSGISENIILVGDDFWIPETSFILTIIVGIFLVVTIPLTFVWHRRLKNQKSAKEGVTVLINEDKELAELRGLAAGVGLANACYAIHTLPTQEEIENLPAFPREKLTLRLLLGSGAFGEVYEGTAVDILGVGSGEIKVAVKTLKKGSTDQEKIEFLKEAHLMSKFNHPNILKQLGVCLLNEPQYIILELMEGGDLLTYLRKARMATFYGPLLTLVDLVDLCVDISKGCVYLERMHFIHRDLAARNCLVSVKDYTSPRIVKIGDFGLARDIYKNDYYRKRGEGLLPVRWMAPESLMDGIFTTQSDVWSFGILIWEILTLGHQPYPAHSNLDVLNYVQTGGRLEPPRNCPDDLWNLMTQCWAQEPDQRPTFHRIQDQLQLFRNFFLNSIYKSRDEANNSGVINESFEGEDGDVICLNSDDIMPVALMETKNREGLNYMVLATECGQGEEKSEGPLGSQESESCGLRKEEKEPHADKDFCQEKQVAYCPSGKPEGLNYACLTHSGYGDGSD

[19] = biological target: Rho-associated protein kinase 2 (Homo sapiens) (UniProt O75116); test: Inhibition of recombinant N-terminal GST-tagged human ROCK2 catalytic domain (1 to 552 residues) expressed in baculovirus expression system at 1 uM by FRET assay relative to control; outline: as §3
[20] = biological target: Proto-oncogene tyrosine-protein kinase receptor Ret (Homo sapiens) (UniProt P07949); test: Inhibition of recombinant N-terminal GST-tagged human Ret cytoplasmic domain (658 to 1114 residues) expressed in baculovirus expression system at 1 uM by FRET assay relative to control; outline: as §3
[21] = biological target: T1, Mitogen-activated protein kinase 9; test: Inhibition of recombinant full length His-tagged human JNK2 ([…]) expressed in baculovirus expression system at by FRET assay
Target sequence in this assay (P45984 whole entry, the tested form may be a part): as the sequence (P45984 whole entry, looked up, the tested form may be a part) above

[22] = biological target: Mitogen-activated protein kinase 10 (Homo sapiens, UniProt P53779); test: Inhibition of recombinant full length GST-tagged human JNK3 expressed in baculovirus expression system by FRET assay
[23] = biological target: Mitogen-activated protein kinase kinase kinase 9 (Homo sapiens, UniProt P80192); test: Inhibition of recombinant human GST-tagged MLK1 expressed in baculovirus expression system by FRET assay
[24] = biological target: Beta-1 adrenergic receptor (Homo sapiens) (UniProt P08588); test: Binding affinity to recombinant human beta1 adrenergic receptor at 10 uM relative to control
Outline: (§4)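 Broad radioligand-binding and enzyme screening panel covering 42 targets (biogenic amine and neuropeptide receptors, ion channels, neurotransmitter transporters, acetylcholinesterase). Single test concentration of 10 μM. Results expressed as binding relative to control, with a hit defined as >50% of control.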

[25] = biological target: 5-hydroxytryptamine receptor 1A (Homo sapiens) (UniProt P08908); test: Binding affinity to 5HT1A receptor (unknown origin) receptor at 10 uM relative to control; outline: as §4
[26] = biological target: 5-hydroxytryptamine receptor 1B (Homo sapiens) (UniProt P28222); test: Binding affinity to 5HT1B receptor (unknown origin) receptor at 10 uM relative to control; outline: as §4
[27] = biological target: Serine/threonine-protein kinase D1 (Homo sapiens) (UniProt Q15139); test: Inhibition of PKD1 (unknown origin) at 1 uM by FRET assay relative to control

SMILES	inhibition [1] [%]	inhibition [2] [%]	inhibition [3] [%]	inhibition [4] [%]	inhibition [5] [%]	inhibition [6] [%]	inhibition [7] [%]	inhibition [8] [%]	inhibition [9] [%]	inhibition [10] [%]	inhibition [11] [%]	inhibition [12] [%]	inhibition [13] [%]	inhibition [14] [%]	inhibition [15] [%]	inhibition [16] [%]	inhibition [17] [%]	inhibition [18] [%]	inhibition [19] [%]	inhibition [20] [%]	also measured
CC(C)n1nc(-c2cnc(N)c(OC(F)(F)F)c2)cc1[C@H]1[C@@H]2CN(C3COC3)C[C@@H]21	39.1	-7.5	-0.8	9.8	4.4	16.6	11.3	52.5	4.8	5.2	4.6	10.2	7.1	7.2	33.3	0.5	4.9	37	7.2	9.1	pIC50 [21]: < 5.00; pIC50 [22]: < 5.00; pIC50 [23]: 5.23; Activity [24]: > 50%; Activity [25]: > 50%; Activity [26]: > 50%; inhibition [27]: 20%
Nc1ncc(-c2cc([C@H]3[C@@H]4CN(C5COC5)C[C@@H]43)n(CC3CC3)n2)cc1C(F)(F)F	58.5	-0.3	-2.1	31.5	0.6	11.9	1.3	66.5	-0.6	6.3	10	22.9	11.1	1.9	12	4	7.1	40.1	-7.5	17.7	pIC50 [21]: < 5.00; pIC50 [22]: < 5.00; pIC50 [23]: 5.46; Activity [24]: > 50%; Activity [25]: > 50%; Activity [26]: > 50%; inhibition [27]: 10%

— ChEMBL document CHEMBL4118097, “Selective Inhibitors of Dual Leucine Zipper Kinase (DLK, MAP3K12) with Activity in a Model of Alzheimer's Disease” (J Med Chem, 2017)
